According to PMC4836388 (ACS chemical biology, 2015):
Entries after “also recorded” stand apart in the source; their conditions may differ.

B1: cyanovirin-N: lectin that binds high-mannose glycans in the gp120 outer domain (protein, UniProt P81180 1-101, looked up)
Cyanovirin-N: LGKFSQTCYNSAIQGSVLTSTCERTNGGYNTSSIDLNSVIENVDGSLKWQPSNFIETCRNTQLAGSSELAAECKTRAQQFVSTKINLDDHIANIDGTLKYE

Experiments:
[1] = tested on: HIV-1BaL virions; experiment: sulfhydryl reagent treat/wash viral infection assay; assay type: cell-based; details: HOS cells
[2] = tested on: HIV-1BaL pseudovirus; experiment: single-round pseudoviral infection luciferase reporter assay; assay type: cell-based; details: for inhibition of pseudotyped HIV-1BaL infection by sulfhydryl reagent: reagent not removed
[3] = tested on: pseudotyped HIV-1BaL virus; experiment: virolysis assay; details: HIV-1BaL pseudotyped virions
[4] = tested on: HIV-1BaL pseudovirus; experiment: 2G12 mechanism of action infection assay; assay type: cell-based; details: ligand added after virus bound to cells at 4 °C
Outline: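 HIV-1BaL.01 Env pseudovirus (pNL4-3.Luc+ R− E− backbone, made in HEK-293T, iodixanol-gradient purified) bound to prechilled HOS.T4.R5 cells (preseeded 24 h, 8000/well) 4 h at 4 °C. Cells washed twice cold, then exposed to serially diluted test antibody for 30 min steps at 4 °C and 23 °C, then 24 h at 37 °C. Medium wash; lysis at 48 h; luciferase (1 mM D-luciferin). Enfuvirtide control wells; triplicate; infection relative to virus without inhibitor.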

[5] = tested on: pseudotyped HIV-1BaL virions; experiment: protein inhibition of virolysis; details: with 10 μM 1, 14 μM 2 or 50 μM 8 (EC80)

Molecule	virus infectivity after reagent treatment and removal [1]	inhibition of pseudotyped HIV-1BaL infection by sulfhydryl reagent [2]	also measured
O[C@@H](CS)[C@@H](O)CS (racemic) [DTT, dithiothreitol]	did not cause significant dose-dependent reduction	inhibit	
NC(=O)CI [IAAm, iodoacetamide]		inhibit	
O=C(O)CCP(CCC(=O)O)CCC(=O)O [TCEP, tris(2-carboxyethyl)phosphine]	did not cause significant dose-dependent reduction	inhibit	
CC[C@H](C)[C@H](NC(=O)[C@@H](N)CCCNC(=N)N)C(=O)N[C@@H](CC(N)=O)C(=O)N[C@@H](CC(N)=O)C(=O)N[C@H](C(=O)N1C[C@@H](n2cc([C]34[CH]5[CH]6[CH]7[CH]3[Fe]6754389%10[CH]4[CH]3[CH]8[CH]9[CH]4%10)nn2)C[C@H]1C(=O)N[C@@H](Cc1c[nH]c2ccccc12)C(=O)N[C@@H](CO)C(=O)N[C@@H](CCC(=O)O)C(=O)N[C@@H](C)C(=O)N[C@@H](CCSC)C(=O)N[C@@H](CCSC)C(=O)NCCC(=O)N[C@@H](CCC(N)=O)C(=O)NCCC(=O)N[C@@H](CSC1CC(=O)N(CCC(=O)NCCCOCCOCCOCCCNC(=O)CCN2C(=O)CC(SC[C@H](NC(=O)CCNC(=O)[C@H](CCC(N)=O)NC(=O)CCNC(=O)[C@H](CCSC)NC(=O)[C@H](CCSC)NC(=O)[C@H](C)NC(=O)[C@H](CCC(=O)O)NC(=O)[C@H](CO)NC(=O)[C@H](Cc3c[nH]c4ccccc34)NC(=O)[C@@H]3C[C@H](n4cc([C]56[CH]7[CH]8[CH]9[CH]5[Fe]89765%10%11%12[CH]6[CH]5[CH]%10[CH]%11[CH]6%12)nn4)CN3C(=O)[C@@H](NC(=O)[C@H](CC(N)=O)NC(=O)[C@H](CC(N)=O)NC(=O)[C@@H](NC(=O)[C@@H](N)CCCNC(=N)N)[C@@H](C)CC)[C@@H](C)CC)C(N)=O)C2=O)C1=O)C(N)=O)[C@@H](C)CC (stereo partly drawn) [1a]			inhibition of HIV-1 infection (in words) ([2]; HIV-1BaL pseudotyped virions): powerful inhibitor of HIV-1 infection, comparable to 1; p24 release (in words) [3]: did not induce p24 release
enfuvirtide [T20]			infection with six-helix bundle formation delayed by low temperature [4]: blocked infection
B1			inhibition of PTT-induced p24 release by protein ligand [5]: did not inhibit p24 release; also recorded: no inhibition of p24 release
